Compound activity: PubChem, several laboratories
HSF1 inhib: HSF1 inhibitors in luciferase reporter cells, primary screen, cell-based, NIH3T3, luminescence | NIH3T3-HGL HSE-luciferase, MG132-induced, luminescence 8 h; active compounds read low | activity change, negative = inhibition, % at 7.5 µM (by protocol) | 300,000 tested, 0.77% active | AID 2098, 2009;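 active = more than half of replicate wells show activity change below -50%, luminescence cut by over half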;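 note: luciferase reports HSF-1 transcriptional activity via heat shock element; 0% = median of DMSO wells and -100% = zero luminescence signal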
Lipid droplet: inhibitors of hepatocyte lipid droplet formation, primary screen, imaging, high-throughput imaging, BODIPY stain; AML12 mouse hepatocytes, oleate lipid droplets; inhibition, % at 6.5 µM; 240,000 tested, 0.4% active; AID 1656, 2009;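 active = lipid droplet intensity inhibited by at least 50%, with more than 500 cells counted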
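Assay system: AML12 hepatocytes (mouse) / Also added: 100 µM oleic acid challenge / Times: overnight treatment with compound plus oleate / Detection: high-content imaging of BODIPY-stained droplets and DAPI nuclei / Evaluation: % inhibition of lipid droplet signal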
PHOSPHO1 inh: PubChem AID 1565 | inhibition, % at 13.3 µM | 290,000 tested, 1.1% active | Phosphoethanolamine/phosphocholine phosphatase (Homo sapiens), Q8TCT1 | recombinant PHOSPHO1, absorbance phosphatase assay; in the data active = inhibition above about 60%
Target sequence (Q8TCT1 whole entry, looked up): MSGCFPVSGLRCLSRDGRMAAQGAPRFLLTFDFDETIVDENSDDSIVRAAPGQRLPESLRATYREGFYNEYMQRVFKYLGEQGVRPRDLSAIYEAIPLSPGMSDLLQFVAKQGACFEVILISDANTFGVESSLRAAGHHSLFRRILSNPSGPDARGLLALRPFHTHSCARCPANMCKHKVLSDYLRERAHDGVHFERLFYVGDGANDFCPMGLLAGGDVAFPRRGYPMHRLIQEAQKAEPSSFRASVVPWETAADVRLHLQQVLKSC
HSF-1 act: HSF-1 activators, primary screen, NIH3T3-HGL cells, MG132 stress, luminescence, single point; NIH3T3-HGL HSF-1 luciferase reporter, 8 h; 100% = twice DMSO control signal; activation, % at 9 µM; AID 504408, 2011; 300,000 tested, 1.7% active;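 active = mean replicate activation of at least 50% with a set share of replicates each reaching 50%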;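 note: 0% = median of the neutral control wells and 100% = twice that signal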
CHT block: inhibitors of human choline transporter CHT. AID 488975, 2010. 310,000 tested, 0.86% active. High affinity choline transporter 1 (Homo sapiens), Q9GZV3. B-score at 10 µM. CHT-expressing cells, membrane potential dye, choline response; active compounds read low;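 active = B-score over 3 SD under the library average, and starting fluorescence ratio not unusually high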;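 note: choline stimulus applied at its EC90 after an EC20 pre-addition; B-score computed on integrated fluorescence ratio after choline addition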
CHT allo act: CHT positive allosteric modulators, primary screen, cell-based, membrane potential dye, choline EC20; High affinity choline transporter 1 (Homo sapiens), Q9GZV3; CHT-expressing cells; active compounds read high; LV-AA mutant CHT in HEK293 cells; B-score at 10 µM; 310,000 tested, 0.49% active;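 active = initial fluorescence not abnormally high and integrated response B-score, plate-corrected, over 3 SD above library mean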
The depositor's hits bear a star; i = inactive; ? = inconclusive; nt = not tested or not shown. The list is not random: actives were taken first. Their share in the collection is about 4.9%.

SMILES	HSF1 inhib	Lipid droplet	PHOSPHO1 inh	HSF-1 act	CHT block	CHT allo act
Cc1cc(C)cc(SCc2noc(C(=O)NCc3ccccc3)c2C(=O)NCc2ccccc2)c1	-60*	5	18	-67	i	i
COc1ccc(C2=NN(C(=O)CN3CCCC3)C(c3ccc(OC)cc3)C2)cc1 (configuration not stated)	33	10	36	55*	i	i
COc1ccc(S(=O)NC2CCCCC2)c(OC)c1C (configuration not stated)	-4	nt	87*	0	i	i
CCOc1ccc(S(=O)(=O)NCCC(=O)NCCOc2ccccc2OC)cc1	3	nt	nt	-6	i	i
CCOC(=O)C1(CCOc2ccccc2)CCN(Cc2cccc3nonc23)CC1	-4	-26	60*	1	i	i
CC1=NNC(=O)C1C(c1ccccc1)C1C(=O)NN=C1C (configuration not stated)	84	1	48	128*	i	i
COc1cc(/C=N/Nc2nc3c(c(=O)n(C)c(=O)n3C)n2Cc2ccccc2)ccc1OC(=O)c1ccco1	11	-78	4	6	i	i
COC(=O)c1cc(Br)c(N)cc1OC	-3	-8	61*	6	i	i
Cc1[nH]c2ccccc2c1CCN(Cc1cccnc1)C(=S)Nc1ccc(F)cc1	5	-22	-4	-6	i	i
O=C(COC(=O)CCc1ccc(S(=O)(=O)N2CCCCC2)cc1)Nc1cccc2ccccc12	-4	-12	3	16	i	i
CSc1ccccc1NC(=O)CN(Cc1ccccc1)S(C)(=O)=O	7	37	-1	-4	i	i
O=C(NCc1ccccn1)c1cc(-c2ccccc2)nc2ccccc12	-2	22	-19	2	i	i
N#CCCN1CCN(C(=S)c2ccc(-c3cccc(Cl)c3)o2)CC1	19	nt	25	?	i	i
COC(=O)c1ccc(NC(=O)c2snnc2-c2ccccc2)cc1	2	-2	61*	7	i	i
OC12CCCCC1C(c1ccc3c(c1)OCO3)N(Cc1cccc(F)c1)CC2 (configuration not stated)	2	nt	-23	30	nt	nt
CCN=c1scc(-c2ccco2)n1/N=C/c1ccc(O)cc1	2	16	80*	20	i	i
COc1ccccc1-c1nnc(-c2ccc(N3CCOCC3)cc2)o1	16	20	-7	59*	i	i
O=C(c1ccco1)N(Cc1ccc([N+](=O)[O-])cc1)c1ccc(Br)cc1	23	nt	-45	57*	i	i
CC(C)c1nc(SCc2c(F)cccc2Cl)c2c(=O)n(C)c(=O)n(C)c2n1	-67*	-17	6	-73	i	i
COC(=O)C1=NN(C(=O)c2cccc(Br)c2)C(O)(c2ccc(Cl)cc2)C1 (configuration not stated)	114	-4	28	183*	i	i
CC(C)N(Cc1ccccc1)C(=O)COC(=O)/C=C/c1cnc2ccccc2n1	23	13	45	63*	i	i
CSc1nc(SCC(N)=O)c2c3c(sc2n1)CN(C)CC3	-6	nt	9	4	i	6.3*
O=C(Nc1ccccc1C(=O)NCCCN1CCOCC1)c1ccc(F)cc1F	1	2	29	-1	i	i
Cc1ccc(NC2OC(CO)C(O)C2O)cc1[N+](=O)[O-] (configuration not stated)	30	-16	3	72*	i	i
CCN(CC)c1ccc(/C=C/c2nc3ccccc3s2)cc1	-82*	nt	48	-85	i	i
SMILES	HSF1 inhib	Lipid droplet	PHOSPHO1 inh	HSF-1 act	CHT block	CHT allo act
N/C(Cc1ccc([N+](=O)[O-])cc1)=N\OC(=O)Cc1ccccc1	1	-1	3	4	i	i
COc1ccccc1NC(=O)CSc1nc2n[nH]c(C)c2c(=N)n1-c1ccccc1Cl	26	-18	-7	60*	i	i
C=CC[n+]1c(-c2ccc(OC)cc2)csc1NNC(=O)Nc1ccccc1	26	-23	66*	54*	i	i
O=C(NCCc1ccc(Cl)cc1)c1ccc2c(c1)OCO2	64	-6	53	99*	i	i
COc1ccc(Cl)cc1NC(=O)CSc1nc2ccsc2c(=O)n1CC1CCC(C(=O)O)CC1 (configuration not stated)	-60*	-2	38	-69	i	i
Cc1cc(NC(=O)CSc2nc3c(c(=O)n2-c2ccccc2)SC(C)C3)no1 (configuration not stated)	-3	4	-3	-12	i	i
COc1ccc(C(=O)N/N=C(\C)CC(=O)Nc2ccc3ccccc3c2)c(OC)c1	6	0	0	11	i	i
Cc1ccc(Oc2coc3cc(OC(=O)c4cccs4)ccc3c2=O)cc1	14	nt	6	23	i	i
COc1ccc(CC(=O)NNC(=S)Nc2ccccc2)cc1Br	-6	nt	93*	-5	i	i
CCn1c(COc2cccc(C)c2C)nnc1SCC(=O)N1CCN(c2ccc(OC)cc2)CC1	-3	nt	74*	-17	i	i
O=C(O)c1ccc(/C=N/Nc2ccc(C(F)(F)F)cn2)cc1	20	-17	6	52*	nt	nt
Cc1nc(N2CCC(C)CC2)c2c(C)c(C(=O)Nc3ccc(C(F)(F)F)cc3)sc2n1	3	0	-36	8	i	i
CN1CCc2c(sc3c2C(=O)NC(c2ccc(-c4ccc(Cl)cc4)o2)N3)C1 (configuration not stated)	-86*	1	17	-90	i	i
COc1ccc(NC(=O)C2CCN(c3nc(-c4ccc(OC)cc4)no3)CC2)cc1	-9	-8	25	-17	i	i
COc1cccc(C2c3[nH]c4ccccc4c3C[C@H]3C(=O)N(CCCOC(C)C)CC(=O)N23)c1 (some centres not stated)	-7	-16	22	0	i	i
N=c1n(Cc2ccccc2)c2ccccc2n1Cc1ccccc1	11	-42	-13	23	i	i
Nc1c(C(=O)c2ccc(Cl)cc2)oc2ccccc12	5	-3	6	13	i	i
Cc1ccccc1NC(=O)c1nc(S(C)(=O)=O)ncc1Cl	87	-5	19	113*	i	i
